Assay [1] deals with Bone marrow cell. The assay is described as follows: Induction of cell differentiation in mouse bone marrow cells transformed with MLL-AF9 assessed as change in morphology at 3 uM incubated for 6 days by Wright-Giemsa staining based inverted microscopy. The following applies: time 6.0 day. The assay is classed as functional. In outline: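 Cells taken on day 6 of the proliferation culture (MLL-AF9 murine line, IMDM + 15% FBS + IL-3, re-dosed at each split, 0.3% DMSO). Cytospun onto slides, Wright-Giemsa stained, and imaged under bright field on an inverted microscope to assess morphology.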

In assay [2] the target is T1, Histone H3 methyltransferase DOT1 variant d (Mus musculus) (UniProt Q679P4).
T1 sequence (whole entry): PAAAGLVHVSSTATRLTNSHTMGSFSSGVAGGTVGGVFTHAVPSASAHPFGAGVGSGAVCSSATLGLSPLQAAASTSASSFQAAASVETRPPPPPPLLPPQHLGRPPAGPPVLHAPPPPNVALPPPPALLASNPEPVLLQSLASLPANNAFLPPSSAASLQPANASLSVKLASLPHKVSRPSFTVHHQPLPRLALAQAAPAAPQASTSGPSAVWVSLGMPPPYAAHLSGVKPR
The assay is described as follows: Inhibition of DOT1L in mouse bone marrow cell transformed with MLL-AF9 cells assessed as reduction in H3K27 methylation at 100 uM measured upto 9 days by Western blot analysis. The assay is classed as cell-based. The following applies: time day <=9. A general note: Immunoblotting shows a protein as a band on a membrane.

Assay [3] addresses T2, Histone-lysine N-methyltransferase, H3 lysine-79 specific (Homo sapiens, UniProt Q8TEK3). The assay can be described thus: Inhibition of recombinant human N-terminal GST-tagged DOT1L (1 to 420 residues) expressed in Escherichia coli BL21 (DE3) using nucleosome as substrate incubated for 1 hr in presence of [3H]-SAM by liquid scintillation counting method. The gist of the method: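 GST-tagged DOT1L catalytic domain (1-420), expressed in E. coli BL21(DE3) and Ni-affinity purified, used at 125 nM. Compound added before SAM start; 1 hr at room temperature. Product captured on P81 filters, NaHCO3-washed, and counted by scintillation.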
Target sequence in this assay (Q8TEK3 whole entry, the tested form may be a part): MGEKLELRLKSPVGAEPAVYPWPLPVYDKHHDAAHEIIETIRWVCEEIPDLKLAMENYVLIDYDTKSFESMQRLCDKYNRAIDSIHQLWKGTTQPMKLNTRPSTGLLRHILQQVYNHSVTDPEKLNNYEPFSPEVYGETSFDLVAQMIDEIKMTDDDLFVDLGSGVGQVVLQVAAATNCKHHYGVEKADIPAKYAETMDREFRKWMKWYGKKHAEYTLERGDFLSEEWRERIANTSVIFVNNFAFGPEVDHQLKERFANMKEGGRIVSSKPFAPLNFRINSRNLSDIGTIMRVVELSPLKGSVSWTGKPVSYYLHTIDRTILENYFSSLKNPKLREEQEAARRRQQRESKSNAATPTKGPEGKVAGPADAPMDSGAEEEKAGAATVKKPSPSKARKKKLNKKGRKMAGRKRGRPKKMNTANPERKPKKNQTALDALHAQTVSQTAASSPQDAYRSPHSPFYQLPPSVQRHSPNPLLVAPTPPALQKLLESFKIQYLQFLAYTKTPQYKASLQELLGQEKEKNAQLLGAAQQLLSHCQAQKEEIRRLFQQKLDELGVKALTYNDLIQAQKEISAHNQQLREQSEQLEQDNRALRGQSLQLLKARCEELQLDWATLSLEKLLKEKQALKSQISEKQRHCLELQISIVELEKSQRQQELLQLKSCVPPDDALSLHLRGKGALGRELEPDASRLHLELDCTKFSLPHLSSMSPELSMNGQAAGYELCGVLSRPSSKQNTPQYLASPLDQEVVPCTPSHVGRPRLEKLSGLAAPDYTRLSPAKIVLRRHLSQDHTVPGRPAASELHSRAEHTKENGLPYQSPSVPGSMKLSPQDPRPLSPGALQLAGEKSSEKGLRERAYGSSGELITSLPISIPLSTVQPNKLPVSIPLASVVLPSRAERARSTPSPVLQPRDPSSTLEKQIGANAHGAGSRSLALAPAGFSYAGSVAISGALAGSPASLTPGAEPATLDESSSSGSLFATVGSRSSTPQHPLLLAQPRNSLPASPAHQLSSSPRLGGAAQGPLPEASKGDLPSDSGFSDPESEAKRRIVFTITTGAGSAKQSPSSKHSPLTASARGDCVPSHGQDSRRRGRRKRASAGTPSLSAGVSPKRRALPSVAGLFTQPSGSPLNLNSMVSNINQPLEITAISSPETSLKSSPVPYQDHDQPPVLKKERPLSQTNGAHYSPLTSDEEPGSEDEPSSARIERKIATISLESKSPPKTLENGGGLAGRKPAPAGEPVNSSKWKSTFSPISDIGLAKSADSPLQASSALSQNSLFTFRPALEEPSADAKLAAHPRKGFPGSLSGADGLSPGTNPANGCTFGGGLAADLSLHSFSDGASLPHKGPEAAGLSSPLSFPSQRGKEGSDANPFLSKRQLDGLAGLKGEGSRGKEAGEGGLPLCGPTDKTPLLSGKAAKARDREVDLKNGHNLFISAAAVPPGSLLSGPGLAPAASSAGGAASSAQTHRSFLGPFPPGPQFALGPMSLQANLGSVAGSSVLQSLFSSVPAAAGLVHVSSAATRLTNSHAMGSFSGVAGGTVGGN

In assay [4] the target is T1, Histone H3 methyltransferase DOT1 variant d (Mus musculus). The assay can be described thus: Inhibition of DOT1L in mouse bone marrow cell transformed with MLL-AF9 cells assessed as reduction in H3K79 methylation at 100 uM measured upto 9 days by Western blot analysis. The assay is classed as cell-based. The following applies: time day <=9, TDE = time-dependent effect.

For assay [5] the target is unchanged. The assay is described as follows: Inhibition of DOT1L in mouse bone marrow cell transformed with MLL-AF9 cells assessed as reduction in H3K36 methylation at 100 uM measured upto 9 days by Western blot analysis. The assay is classed as cell-based. The following applies: time day <=9.
Assay [6] deals with T2, Histone-lysine N-methyltransferase, H3 lysine-79 specific. The assay can be described thus: Binding affinity to recombinant human N-terminal GST-tagged DOT1L (1 to 420 residues) expressed in Escherichia coli BL21 (DE3) assessed as increase in melting temperature at 100 uM incubated for 1 min by 1,8-ANS probe based thermal shift assay.
Target sequence in this assay (Q8TEK3 whole entry, looked up, the tested form may be a part): as the sequence (Q8TEK3 whole entry, the tested form may be a part) above

Calls of active or inactive are those of the source. The rule behind the calls is not given here.

As to `CC(C)N(CCCNC(=O)Nc1ccc(C(C)(C)C)cc1)C[C@H]1O[C@@H](n2ccc3c(N)ncnc32)[C@H](O)[C@@H]1O`, the result in assay [1] was Active.
For orientation: IC50 means the concentration that gives 50% inhibition. For `Nc1ncnc2c1ncn2[C@@H]1O[C@H](CNCc2ccc(OCC(=O)Nc3ccccn3)cc2)[C@@H](O)[C@H]1O`, the inhibition entry in assay [2] and in assay [5] was “inactive” each time. In addition, the half-inhibitory concentration (IC50) in assay [3] is 54.9 µM. The inhibition result in assay [4] is “Tde”. Moreover, the result in assay [6] was Active.

The record behind these values is ChEMBL document CHEMBL4680176, “Identification of DOT1L inhibitors by structure-based virtual screening adapted from a nucleoside-focused library” (Eur J Med Chem, 2020).
